Assay outcomes: PubChem BioAssay, The Scripps Research Institute Molecular Screening Center
Compounds with a hit are over-represented: about 1.2% of the library has one in this group of screens.
TRPML3 ag = human mucolipin-3 channel agonism | activation, % at 3 µM | hit rate 0.29% among 220,000 | AID 1448 | HEK293 TRPML3-YFP, Fluo-8 calcium fluorescence; 100% = the carbachol control signal | Q8TDD5;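 active means activation above its plate's cutoff, the mean activation of the plate's test wells plus 3 SD, cut at about 12% in these data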;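 further: 0% = DMSO only wells and 100% = carbachol wells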
Target sequence (Q8TDD5 whole entry, looked up): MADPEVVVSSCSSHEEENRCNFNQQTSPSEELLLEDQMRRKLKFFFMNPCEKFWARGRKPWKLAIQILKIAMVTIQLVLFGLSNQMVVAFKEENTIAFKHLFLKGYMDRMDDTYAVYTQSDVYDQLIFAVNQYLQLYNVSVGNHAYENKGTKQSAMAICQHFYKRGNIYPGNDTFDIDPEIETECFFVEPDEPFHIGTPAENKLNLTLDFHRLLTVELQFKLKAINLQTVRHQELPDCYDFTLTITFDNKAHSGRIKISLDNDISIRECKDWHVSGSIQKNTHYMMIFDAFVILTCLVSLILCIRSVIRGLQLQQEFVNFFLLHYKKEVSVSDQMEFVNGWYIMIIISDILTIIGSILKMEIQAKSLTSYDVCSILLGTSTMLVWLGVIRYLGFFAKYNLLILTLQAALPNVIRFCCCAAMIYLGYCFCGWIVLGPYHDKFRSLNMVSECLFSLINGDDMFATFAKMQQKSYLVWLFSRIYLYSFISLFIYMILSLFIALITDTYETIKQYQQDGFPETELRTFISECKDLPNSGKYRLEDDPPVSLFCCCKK
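system = HEK293 cells stably carrying human TRPML3-YFP | doses = one concentration, 3 µM nominal, 0.3% DMSO | timing = dye loading 1 h 37 °C then 30 min ambient, 125 s read | detection = Fluo-8 calcium dye fluorescence, ex 470-495, em 515-575 nm | benchmarks = high control carbachol 87 µM, low control DMSO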
CHO-K1 Ca PAM = M1 PAM counterscreen hit in parental CHO-K1 cells. AID 602247. ATP EC20, Fluo-8 calcium fluorescence; 0% at ATP EC20, 100% at ATP max. hit rate 0.02% among 360,000. activation, % at 3 µM;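 active means activation above the run cutoff, the mean activation of all test compounds plus 3 SD, cut at about 40% in these data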;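 further: peak over basal fluorescence ratio in a 140 s read after ATP addition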
M1 ag parental = counter-screen for M1 agonists: effect in parental CHO-K1 cells. activation, % at 3 µM. hit rate 0.48% among 360,000. Fluo-8 calcium fluorescence; scaled to maximal ATP response, vehicle zero; in the data active means activation above about 15%;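 further: untransfected CHO-K1 host cells lacking M1 receptor as counterscreen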
zfTRPN1 agonist = agonists of zebrafish TRPN1 channel; HEK293 zebrafish TRPN1-YFP, Fluo-8 calcium fluorescence; 100% = response to 87 µM carbachol; activation, % at 3 µM; hit rate 0.18% among 220,000;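 active means activation above its plate's cutoff, the mean activation of test wells on that plate plus 3 SD, cut at about 19% in these data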;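 further: 0% = DMSO alone and 100% = 87 µM carbachol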
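Material: zebrafish TRPN1-YFP in HEK293 cells; Doses: single test compound dose, 3 µM nominal, 0.3% DMSO; Timing: dye loading 1 h at 37 °C, then 30 min room temperature; Technique: intracellular calcium fluorescence with Fluo-8; Benchmarks: high carbachol 87 µM, low DMSO alone.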
CHO-K1 Ca antag = counter-screen for M1 antagonists: effect in parental CHO-K1 cells; ATP-induced calcium, Fluo-8 fluorescence; inhibition, % at 3 µM; AID 602250; hit rate 0.6% among 360,000;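 active means inhibition above a per-plate cutoff, the plate's mean sample inhibition plus 3 SD, cut at about 24% in these data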;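 further: 0% = DMSO plus EC80 ATP and 100% = DMSO alone without ATP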
Active calls of the source: *; x = not tested or not shown.

SMILES | TRPML3 ag | CHO-K1 Ca PAM | M1 ag parental | zfTRPN1 agonist | CHO-K1 Ca antag
O=C(NC(Cc1cn(Cc2ccccc2)cn1)C(=O)O)OCC1c2ccccc2-c2ccccc21 (centres undefined) | x | -0.5 | 0.2 | x | 2.7
Cc1cc(Cl)ccc1OC(C)C(=O)Nc1ccccc1N1CCOCC1 (centres undefined) | 176.9* | 9.8 | -0.5 | 46.0* | 13.5
CN(Cc1ccsc1)C(=O)CCc1nnc(CCCc2ccccc2)o1 | 0.6 | 16.7 | 1.2 | 0.0 | -10.7
COc1ccc(NC(=O)CCN2CCN(S(=O)(=O)c3cc(Cl)ccc3Cl)CC2)cc1 | 0.9 | 57.5* | 9.9 | 3.2 | -44.4
COc1ccc(-n2cc(CN(C)CCO)c(-c3cccc(F)c3)n2)cc1 | 1.1 | -1.8 | 18.4* | -0.3 | 10.1
Cc1cccc(OCC(=O)Nc2ccc(N3CCN(C(=O)c4ccco4)CC3)cc2)c1 | 2.9 | -17.2 | 16.1* | 6.5 | 28.6*
Cc1cccc(OCC(=O)Nc2ccc3oc(=O)ccc3c2)c1 | x | -10.4 | 18.7* | x | 3.3
C=CCn1c(CCC(=O)Nc2ccc(C)c(Cl)c2)nnc1SCC(=O)Nc1ccccc1C | -0.4 | 6.6 | 16.1* | 1.5 | -1.1
Cc1c(C(=O)NN)[nH]c2ccc([N+](=O)[O-])cc12 | 1.5 | -5.1 | 25.8* | 2.4 | 7.7
COc1ccc(C)cc1S(=O)(=O)N1CCCCCC1 | 1.5 | 21.4 | 10.2 | -0.8 | 2.0
Cc1ccc(SCC(=O)OCC(=O)N(CC(C)C)c2c(N)n(Cc3ccccc3)c(=O)[nH]c2=O)c(C)c1 | x | 1.0 | 1.3 | x | -2.0
O=C(COC(=O)Cc1c[nH]c2ccccc12)Nc1cccc(Br)c1 | x | 19.1 | 3.0 | x | -7.0
COCC#Cc1ccc2c(c1)O[C@@H](CN(C)S(=O)(=O)c1cccc(F)c1)[C@@H](C)CN([C@H](C)CO)S2(=O)=O | x | 12.9 | 1.7 | x | -0.2
C[C@H](CO)N1C[C@H](C)[C@H](CN(C)Cc2ccncc2)Oc2cc(-c3ccccc3F)ccc2S1(=O)=O | x | 11.3 | 2.3 | x | -1.3
N#C/C(=C/c1ccc(-c2ccc(S(N)(=O)=O)cc2)o1)c1nc2ccccc2s1 | 13.7* | -6.0 | 29.6* | 12.9 | 40.6*
Cc1cc(C(=O)NN=C2CCCCCCC2)c2ccccc2n1 | x | -5.2 | -0.1 | x | 41.9*
CC(C)CN(C(=O)COC(=O)CSc1ccccc1F)c1c(N)n(Cc2ccccc2)c(=O)[nH]c1=O | x | -6.6 | 0.8 | x | 60.6*
CN1CCN(CCNC(=O)c2cn(Cc3ccccc3F)nn2)CC1 | 0.7 | -12.1 | -0.1 | 0.0 | 4.6
O=c1cc(-c2ccccc2)oc2cc(O)ccc12 | x | 4.9 | 0.7 | x | -3.0
C=CCc1cccc(/C=N/NC(=O)c2ccccc2Br)c1O | 0.1 | 44.2* | 1.4 | -1.0 | -16.4
Cc1onc(-c2ccccc2)c1C(=O)NNC(=S)NC(=O)c1ccc2c(c1)OCO2 | 23.1* | -13.2 | 55.0* | 23.2* | 0.5
COc1ccc(CCNC(=O)c2ccc(Cl)c(S(=O)(=O)N3CCCC3)c2)cc1 | x | -0.3 | 15.9* | x | -6.2
O=C(Nc1ccc2c(c1)OCO2)c1cc(C2CCCCN2S(=O)(=O)Cc2ccccc2)on1 (centres undefined) | x | 8.4 | 0.7 | x | 1.2
O=C(CCc1nc(-c2ccc(Cl)cc2)no1)NC1CCCCC1 | x | 2.1 | 17.0* | x | 5.4
CC(C)C[C@H]1CNC(=S)N1C[C@H]1CCCN1C[C@H](CC(C)C)N1C[C@H](Cc2ccc(O)cc2)N(CC2CCCCC2)C1=S | x | 10.8 | 0.8 | x | -13.7
SMILES | TRPML3 ag | CHO-K1 Ca PAM | M1 ag parental | zfTRPN1 agonist | CHO-K1 Ca antag
CCOc1ccc(NC(=O)CN2C(=O)NC(C)(c3ccc(OC(F)F)cc3)C2=O)cc1 (centres undefined) | x | -2.9 | 18.9* | x | 8.6
CN(C)CCCNc1nc2cc(-c3ccc(F)cc3)sc2c(=O)n1C | x | -0.8 | 0.3 | x | -6.6
CCOC(=O)C1=CCN(S(=O)(=O)c2ccccc2C)C1c1ccccc1 (centres undefined) | x | -7.3 | 0.9 | x | 26.1*
Cc1cccc(C(=O)Nc2ccc(N3CCN(C(=O)c4ccco4)CC3)cc2)c1 | x | 8.3 | 3.4 | x | -21.2
Nc1cccc(N2C(=O)c3cccc4c(N)ccc(c34)C2=O)c1 | x | -3.1 | 15.3* | x | -7.5
CC(C)(C)C(=O)c1c(N)[nH]c(C(=O)c2ccccc2)c1-c1ccc(Br)cc1 | x | 4.3 | -0.3 | x | -3.9
COc1ccc(-c2cc(NC(C)=O)c3ncc(-c4ccccc4)n3c2)cc1OC | x | -15.9 | 0.8 | x | 29.1*
FC(F)C(F)(F)c1cc(-c2ccc(Cl)cc2)n[nH]1 | 2.5 | 16.7 | 18.1* | 6.6 | 2.1
COc1ccccc1CNc1nc(Nc2ccccc2-n2cccn2)c2sccc2n1 | x | 14.1 | 0.0 | x | 1.1
COc1cccc(N(C(=O)c2sc(C)nc2C)C(C(=O)NCC2CCCO2)c2ccccc2)c1 (centres undefined) | x | -4.9 | 5.3 | x | 27.4*
CC(C)(C)n1nnnc1C(CCc1ccccc1)N1CCN(C/C=C/c2ccccc2)CC1 (centres undefined) | x | 16.1 | 2.2 | x | -6.6
O=[N+]([O-])c1ccc(N2CCN(Cc3ccccc3)CC2)s1 | x | -4.4 | 3.4 | x | -13.2
O=C1c2cccc3c(N4CCCCC4)ccc(c23)C(=O)N1c1ccccc1O | 17.6* | -6.7 | 35.8* | 36.1* | 29.6*
Cc1cccc(N2C(=O)c3cccc4c(N)ccc(c34)C2=O)c1 | x | -15.2 | 123.7* | x | 34.9*
COc1ccc(CNC(=O)c2sc(=O)n(Cc3ccccc3C)c2C)cc1 | x | -8.8 | 17.2* | x | 6.5
N#C/C(=C\c1ccccn1)c1nc2ccccc2s1 | 7.5 | -11.5 | 33.9* | 26.2* | 34.4*
COc1cc(/C=N/N2C(=O)CSC2=S)ccc1O | 3.5 | 10.3 | 5.1 | 3.1 | -2.0
O=C(c1ccc(S(=O)(=O)c2cccc(Cl)c2)c([N+](=O)[O-])c1)N1CCN(c2ccccn2)CC1 | 3.0 | -10.0 | 16.1* | 4.0 | 26.2*
